Published values of several laboratories.
Lines come from different studies, so protocols differ.
Observed: metabolic stability
Species: human
Medium: liver microsomes

CCN(CC)CCCOc1ccc2c(=O)c3c([nH]c2c1)CCCC3
microsomal CLint (1 µM, pH 7.4): 5.53 µL/min/mg

N[C@H](COCC(=O)N1CCC[C@H](C(=O)NCc2nc(-c3ccc(C(F)(F)F)cc3)cs2)C1)c1ccccc1
microsomal CLint (0.5 µM): 80 µL/min/mg

CNc1ccc(C(N)=O)cn1
microsomal CLint (1 µM, pH 7.4): < 3 µL/min/mg

CCCN(CCC)CCOc1ccc2c(=O)c3c([nH]c2c1)CCCC3
microsomal CLint (1 µM, pH 7.4): 17.5 µL/min/mg

CC1(C(F)F)NC(=O)N(c2ccc(F)c(C(F)(F)F)c2)C1=O (stereo not drawn)
microsomal CLint: < 7 µL/min/mg

CCCCN(CCCC)CCCOc1ccc2c(=O)c3c([nH]c2c1)CCCC3
microsomal CLint (1 µM, pH 7.4): 91.8 µL/min/mg

O=C(NCc1nc(-c2ccc(C(F)(F)F)cc2)cs1)[C@H]1CCCN(C(=O)CO[C@H]2CCCNC2)C1
microsomal CLint (0.5 µM): 13 µL/min/mg

CCCN(CCC)CCCOc1ccc2c(=O)c3c([nH]c2c1)CCCC3
microsomal CLint (1 µM, pH 7.4): 37.1 µL/min/mg

CC1(C)NC(=O)N(c2ccc(F)c(Br)c2)C1=O
microsomal CLint: < 7 µL/min/mg

N#Cc1ccc(-c2csc(CNC(=O)[C@H]3CCCN(C(=O)N4CCCO4)C3)n2)cc1
microsomal CLint (0.5 µM): 112 µL/min/mg

Cc1ccc(OCC(=O)N[C@@H](Cc2c[nH]c3ccccc23)C(=O)OC(C)C)cc1
microsomal CLint (20 mM): 14.6 µL/min/mg

COCC(=O)N1CCC[C@H](C(=O)NCc2nc(-c3ccc(C)nc3)cs2)C1
microsomal CLint (0.5 µM): 5.1 µL/min/mg

O=C(N1CCCCC1)C12CC(c3ccccc3)(C1)C2
microsomal CLint (2 µM, pH 7.4): 24 µL/min/mg

CC1(C)CCC(C(=O)NCc2nc(-c3ccc(C#N)cc3)cs2)CN1C(=O)COCCF (racemic)
microsomal CLint (0.5 µM): 219 µL/min/mg

Cc1ccc(N(C)c2ccc(NC(=O)CN(C)c3ccccc3N3CCCC3=O)cc2)cc1
microsomal CLint: 347 µL/min/mg

CCOc1ccc(-c2csc(CNC(=O)[C@H]3CCCN(C(=O)COC)C3)n2)cc1
microsomal CLint (0.5 µM): 24 µL/min/mg

Cc1ccc(N(c2ccc(NC(=O)CN(C)c3ccccc3N3CCCC3=O)cc2)C(C)C)cc1
microsomal CLint: 319 µL/min/mg

O=c1c2ccc(Oc3ccccc3OC(F)(F)F)cc2[nH]c2cc(Cl)cc(F)c12
microsomal CLint (1 µM, pH 7.4): 20.3 µL/min/mg

c1ccc(Oc2ccc(Nc3c4c(nc5ccccc35)CCC4)cc2)cc1
microsomal CLint (0.5 µM): 31 µL/min/mg

COCC(=O)N1CCC[C@H](C(=O)NCc2nc(-c3cccnc3)cs2)C1
microsomal CLint (0.5 µM): < 7 µL/min/mg

O=c1c2ccc(OCc3cccc(C(F)(F)F)c3)cc2[nH]c2ccc(Cl)c(F)c12
microsomal CLint (1 µM, pH 7.4): 2.73 µL/min/mg
